Consider 13 compounds from ChEMBL document CHEMBL3627669, “Wittig derivatization of sesquiterpenoid polygodial leads to cytostatic agents with activity against drug resistant cancer cells and capable of pyrrolylation of primary amines” (2015).

Calls of active or inactive are those of the source. The calls are words filed in the database; no cut-off is given here.

The subject of one assay is A549. Put plainly: Cytotoxicity against human A549 cells assessed as growth inhibition incubated for 72 hrs by MTT assay. Format: functional. The note with it: A549, 72 h. Summed up: (§1)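 MTT assay. Stocks of 100 or 50 mM in DMSO. Cells seeded at line-dependent density, grown 24–72 h, then treated across […] for 72 h. Negative control 0.1% DMSO, positive control 1 μM phenylarsine oxide. GI50 is the concentration reducing viability 50% relative to control, averaged over experiments each run in sextuplicate.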
In general terms: Tetrazolium assays rely on reduction of a dye to a coloured formazan, in cell work by metabolically active cells.

A short description of assay [1]: Cytotoxicity against human Hs683 cells assessed as growth inhibition incubated for 72 hrs by MTT assay. The note with it: Hs 683, 72 h. The assay is classed as functional. Summed up: as §1
Assay [2] relates to U-373MG ATCC. Briefly: Cytotoxicity against human U373 cells assessed as necrotic and late apoptotic cells at 100 uM after 72 hrs by Trypan blue assay. The assay is classed as functional, cell-based. Summed up:
(§2)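 U373 cells treated 72 h, stained with trypan blue and imaged. Cells were then fixed with ice-cold methanol and restained as an internal positive control. Single experiment in triplicate.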

The test system of assay [3] is U-373MG ATCC. Put plainly: Cytotostatic activity on human U373 cells assessed as change in cell morphology at 100 uM after 72 hrs by videomicroscopic analysis. The assay is classed as functional, cell-based.
Assay [4] addresses Transient receptor potential cation channel subfamily V member 1 (Homo sapiens) (UniProt Q8NER1). Briefly: Activity at TRPV1 in human MDA-MB--231 cells assessed as transient and synchronous increase in cytosolic Ca2+ level at 80 uM in presence of TRPV1 blocker capsazepine by FURA2-based fluorescence imaging analysis. The assay is classed as cell-based.
A further assay concerns MCF7. Put plainly: Cytotoxicity against human MCF7 cells assessed as growth inhibition incubated for 72 hrs by MTT assay. The assay is classed as functional. The note with it: MCF7, 72 h. Summed up:
as §1

The nature of assay [5]: Cytotoxicity against human U373 cells assessed as growth inhibition incubated for 72 hrs by MTT assay. Format: functional, U-373MG ATCC. The note with it: U373 MG. Summed up: as §1
Assay [6] concerns the target Transient receptor potential cation channel subfamily V member 1 (Homo sapiens) (UniProt Q8NER1). Briefly: Activity at TRPV1 in human MDA-MB--231 cells assessed as transient and synchronous increase in cytosolic Ca2+ level at 80 uM by FURA2-based fluorescence imaging analysis. The assay is classed as cell-based.
The target of assay [7] is Transient receptor potential cation channel subfamily V member 1 (Rattus norvegicus) (UniProt O35433). Put plainly: Displacement of [3H]-RTX from vanilloid site of TRPV1 receptor in rat spinal cord at 10 uM incubated for 60 mins by scintillation counting analysis. Summed up: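 Rat spinal cord homogenized in buffer A (pH 7.4, HEPES/sucrose salts). Membranes collected from a 35,000g spin. Binding run with 0.5 mg/mL membranes, 0.25 mg/mL BSA, 2 nM [3H]-RTX, and compound at 10 μM, for 60 min at 37 °C. Nonspecific binding defined with 100 μM unlabeled RTX. Reaction stopped on ice with α1-acid glycoprotein, then centrifuged and the pellet counted by scintillation. Result is % specific binding, mean ± SEM of 3 experiments.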
(Displacement assays read how much labelled ligand stays bound in the presence of the test substance.)

The subject of the next assay is SK-MEL-28. Briefly: Cytotoxicity against human SK-MEL-28 cells assessed as growth inhibition incubated for 72 hrs by MTT assay. The note with it: SK-MEL-28, 72 h. The assay is classed as functional. Summed up:
as §1

For assay [8], the system named is Glioma cell. Put plainly: Cytotoxicity against cdkn2a/TRPV1 doubly deficient PDGFB amplified mouse neurosphere glioma cells using bis-AAF-R110 as substrate at 10 uM preincubated for 24 hrs followed by substrate addition measured after 2 hrs by fluorescence analysis. Format: functional, cell-based. Summed up: (§3)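 Primary glioma neurosphere cultures were plated at 0.015×10^6 cells/well (5 replicates) in phenol red-free DMEM-F12. Cells were mixed with bis-AAF-R110 and incubated 2 h at 37 °C, with fluorescence read at 485/520 nm. Signal was blank-subtracted and expressed as fold change over vehicle (mean ± SD, two independent experiments).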

The subject of assay [9] is Glioma cell. Put plainly: Cytotoxicity against cdkn2a-deficient EGFRvIII amplified mouse neurosphere glioma cells using bis-AAF-R110 as substrate at 10 uM preincubated for 24 hrs followed by substrate addition measured after 2 hrs by fluorescence analysis. The assay is classed as functional, cell-based. Summed up: as §3
The test system of assay [10] is Glioma cell. Put plainly: Cytotoxicity against cdkn2a-deficient mouse neurosphere glioma cells at 10 uM after 24 hrs. The assay is classed as functional, cell-based. Summed up:
as §3

Assay [11] is described as follows: Cytotoxicity against human MES-SA/Dx5 cells assessed as growth inhibition incubated for 48 hrs by MTT assay. The note with it: MES-SA/Dx5, 48 h. The assay is classed as functional. Summed up: (§4)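 MTT assay on MES-SA and MES-SA/Dx5 uterine sarcoma cells in RPMI-1640 with 10% FBS. Dx5 cells were selected by stepwise doxorubicin exposure from 100 to 500 nM and maintained in 500 nM doxorubicin. Cells treated 48 h. GI50 is the concentration reducing viability 50% relative to DMSO control, from two independent experiments with 4 replicates each.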

The nature of assay [12]: Cytotoxicity against human MES-SA cells assessed as growth inhibition incubated for 48 hrs by MTT assay. Format: functional. Summed up: as §4
For assay [13], the system named is U-373MG ATCC. Put plainly: Cytotostatic activity on human U373 cells assessed as change in cell morphology at 35 uM after 72 hrs by videomicroscopic analysis. Format: functional, cell-based.
Assay [14] deals with U-373MG ATCC. Put plainly: Cytotoxicity against human U373 cells assessed as necrotic and late apoptotic cells at 35 uM after 72 hrs by Trypan blue assay. The assay is classed as functional, cell-based. Summed up:
as §2

A further assay relates to SCC-25. Briefly: Cytotoxicity against cisplatin-resistant human SCC25 cells assessed as growth inhibition. The assay is classed as functional, cell-based.
Assay [15] relates to Glioma cell. Briefly: Cytotoxicity against cdkn2a-deficient EGFRvIII amplified mouse neurosphere glioma cells using bis-AAF-R110 as substrate at 20 uM preincubated for 24 hrs followed by substrate addition measured after 2 hrs by fluorescence analysis. The assay is classed as functional, cell-based. Summed up:
(§5)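 GBM neurosphere primary cultures carrying cdkn2a deletion with PDGFB or EGFRvIII amplification. Plated at 0.015×10^6 cells/well, 5 replicates per condition, in DMEM-F12 without phenol red. Cell suspension then mixed with bis-AAF-R110 substrate for 2 h at 37 °C and fluorescence read at 485/520 nm. After blank subtraction, signals were normalized to vehicle (=1) to give fold relative cytotoxicity. Mean ± SD of two independent experiments.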

For assay [16], the system named is Glioma cell. Briefly: Cytotoxicity against cdkn2a-deficient mouse neurosphere glioma cells at 20 uM after 24 hrs. Format: functional, cell-based.
In assay [17] the target is Transient receptor potential cation channel subfamily V member 1 (Homo sapiens) (UniProt Q8NER1). Put plainly: Activity at TRPV1 in human MDA-MB--231 cells assessed as sustained and asynchronous increase in cytosolic Ca2+ level at 20 uM by FURA2-based fluorescence imaging analysis. The assay is classed as cell-based.
Another assay relates to PC-3. Briefly: Cytotoxicity against docetaxel-resistant human PC3 cells assessed as growth inhibition. The assay is classed as functional, cell-based.
For assay [18], the system named is U-373MG ATCC. Put plainly: Cytotostatic activity on human U373 cells assessed as change in cell morphology at 25 uM after 72 hrs by videomicroscopic analysis. The assay is classed as functional, cell-based.
The test system of the next assay is SCC-4. Put plainly: Cytotoxicity against docetaxel-resistant human SCC4 cells assessed as growth inhibition. Format: functional, cell-based.
The subject of assay [19] is Glioma cell. Put plainly: Cytotoxicity against cdkn2a/TRPV1 doubly deficient PDGFB amplified mouse neurosphere glioma cells using bis-AAF-R110 as substrate at 20 uM preincubated for 24 hrs followed by substrate addition measured after 2 hrs by fluorescence analysis. The assay is classed as functional, cell-based. Summed up:
as §5

Transient receptor potential cation channel subfamily V member 1 (Homo sapiens), sequence (Q8NER1 whole entry): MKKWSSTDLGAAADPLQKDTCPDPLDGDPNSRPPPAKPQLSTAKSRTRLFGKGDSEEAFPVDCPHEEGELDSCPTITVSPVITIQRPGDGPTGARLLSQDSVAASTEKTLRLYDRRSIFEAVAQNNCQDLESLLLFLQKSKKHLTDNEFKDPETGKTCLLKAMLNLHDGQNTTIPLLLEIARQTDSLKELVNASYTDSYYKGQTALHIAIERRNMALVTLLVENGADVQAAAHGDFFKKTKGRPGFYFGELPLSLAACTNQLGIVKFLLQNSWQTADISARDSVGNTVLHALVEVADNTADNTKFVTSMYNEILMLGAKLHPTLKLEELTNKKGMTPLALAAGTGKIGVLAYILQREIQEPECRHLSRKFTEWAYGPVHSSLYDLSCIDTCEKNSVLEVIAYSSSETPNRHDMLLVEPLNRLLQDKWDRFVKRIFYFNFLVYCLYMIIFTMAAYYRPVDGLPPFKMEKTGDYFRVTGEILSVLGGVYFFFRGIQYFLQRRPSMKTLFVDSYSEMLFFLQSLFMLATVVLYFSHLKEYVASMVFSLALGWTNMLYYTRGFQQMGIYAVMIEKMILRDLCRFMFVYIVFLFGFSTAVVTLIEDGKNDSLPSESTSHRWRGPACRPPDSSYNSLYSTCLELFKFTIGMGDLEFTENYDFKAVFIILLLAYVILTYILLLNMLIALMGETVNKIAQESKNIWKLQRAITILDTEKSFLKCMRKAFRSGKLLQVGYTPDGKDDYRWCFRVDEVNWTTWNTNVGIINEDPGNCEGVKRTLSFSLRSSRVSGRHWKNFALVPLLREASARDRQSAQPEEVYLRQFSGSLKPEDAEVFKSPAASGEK
Transient receptor potential cation channel subfamily V member 1 (Rattus norvegicus), sequence (O35433 whole entry): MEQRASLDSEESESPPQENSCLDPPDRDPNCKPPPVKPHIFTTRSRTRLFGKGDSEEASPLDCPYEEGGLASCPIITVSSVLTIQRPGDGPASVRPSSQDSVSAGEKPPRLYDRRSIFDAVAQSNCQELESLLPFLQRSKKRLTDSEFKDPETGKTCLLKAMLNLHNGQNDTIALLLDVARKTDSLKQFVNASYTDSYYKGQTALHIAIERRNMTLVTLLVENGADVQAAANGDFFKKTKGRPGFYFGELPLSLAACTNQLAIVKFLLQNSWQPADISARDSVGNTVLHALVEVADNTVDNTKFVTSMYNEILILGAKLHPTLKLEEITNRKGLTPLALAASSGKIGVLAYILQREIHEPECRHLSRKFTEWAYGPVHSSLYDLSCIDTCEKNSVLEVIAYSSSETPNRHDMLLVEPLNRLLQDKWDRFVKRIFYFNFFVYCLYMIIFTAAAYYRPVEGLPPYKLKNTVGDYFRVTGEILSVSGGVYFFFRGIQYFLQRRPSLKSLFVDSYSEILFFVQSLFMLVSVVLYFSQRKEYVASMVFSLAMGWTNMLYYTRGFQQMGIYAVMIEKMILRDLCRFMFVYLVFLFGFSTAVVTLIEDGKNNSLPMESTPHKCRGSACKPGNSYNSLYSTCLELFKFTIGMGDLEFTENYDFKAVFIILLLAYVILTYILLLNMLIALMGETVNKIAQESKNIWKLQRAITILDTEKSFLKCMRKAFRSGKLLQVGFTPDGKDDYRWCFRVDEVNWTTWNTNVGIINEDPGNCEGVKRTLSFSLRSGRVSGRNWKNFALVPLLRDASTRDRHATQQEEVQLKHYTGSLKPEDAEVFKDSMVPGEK

As for `CC1(C)CCC[C@]2(C)[C@@H](C=O)C(C=O)=CC[C@@H]12` [POLYGODIAL], the GI50 – broadly, the concentration that inhibits growth by half – is 90 µM in the assay on A549; 95 µM in assay [1]; 75 µM in the assay with MCF7; over 100 µM in assay [5]; 65 µM in the assay on SK-MEL-28. The result (in the assay with U-373MG ATCC [2]; in assay [6]) was Active. For the same compound, the result (in the assay on U-373MG ATCC [3]; in assay [4]) was inactive. Further, the inhibition (commonly the percentage by which the read-out fell short of the control) in assay [7] amounted to 76%.

In the case of `C=C(C)[C@@H]1CCC(C)=C[C@H]1c1c(O)cc(CCCCC)cc1O`, the “growth inhibition (GI)” value in the assay with Glioma cell [8] was “inactive”. Also, the “growth inhibition (GI)” value with Glioma cell [9] and in the assay on Glioma cell [10] was “Active” in each case.

Regarding `CC1(C)CCC[C@]2(C)[C@@H](C=O)C(/C=C/C(=O)OCc3ccccc3)=CC[C@@H]12`, the GI50 in the assay with A549 worked out at 28 µM; in assay [1] it was 31 µM; with MCF7, 27 µM; in assay [5], 39 µM; with SK-MEL-28, 39 µM.

Consider `CC[C@]1(O)C[C@@H]2CN(CCc3c([nH]c4ccccc34)[C@@](C(=O)OC)(c3cc4c(cc3OC)N(C)[C@H]3[C@@](O)(C(=O)OC)[C@H](OC(C)=O)[C@]5(CC)C=CCN6CC[C@]43[C@@H]65)C2)C1` [VINBLASTINE], for which the GI50 in [11] was determined as 5 µM; in assay [12] it was 0.006 µM.

As to `CC1(C)CCC[C@]2(C)[C@@H](C=O)C(/C=C/C#N)=CC[C@@H]12`, the 50% growth inhibitory concentration (GI50) was 27 µM with A549; 28 µM in assay [1]; 31 µM in the assay with MCF7; 36 µM in [5]; 42 µM with SK-MEL-28.

In the case of `CC(=O)O[C@H]1C(=O)[C@@]2(C)[C@H]([C@H](OC(=O)c3ccccc3)[C@]3(O)C[C@H](OC(=O)[C@H](O)[C@@H](NC(=O)c4ccccc4)c4ccccc4)C(C)=C1C3(C)C)[C@]1(OC(C)=O)CO[C@@H]1C[C@@H]2O` [PACLITAXEL], the 50% growth inhibitory concentration (GI50) is 10 µM in assay [11] and 0.007 µM in assay [12].

`C#CCCCOC(=O)/C=C/C1=CC[C@H]2C(C)(C)CCC[C@]2(C)[C@H]1C=O`: the GI50 in the assay on A549 was 30 µM; in assay [1], 33 µM; with MCF7, 30 µM; in [5], 35 µM; in the assay on SK-MEL-28, 36 µM. For the same compound, the result in the assay on U-373MG ATCC [13] was Active. For the same compound, in the assay with U-373MG ATCC [14], the result was inactive.

`COC(=O)/C=C/C=C/C1=CC[C@H]2C(C)(C)CCC[C@]2(C)[C@H]1C=O`: the GI50 with A549 worked out at 29 µM; in assay [1], 12 µM; in the assay with MCF7, 31 µM; in assay [5], 27 µM; in the assay with SK-MEL-28 it was 25 µM.

On to `CCOC(=O)/C=C/C1=CC[C@H]2C(C)(C)CCC[C@]2(C)[C@H]1C=O`, for which the GI50 was 25 µM with A549; 29 µM in assay [1]; 30 µM with MCF7; 37 µM in assay [5]; 29 µM in the assay on SK-MEL-28.

With `CCOC(=O)/C(C)=C/C1=CC[C@H]2C(C)(C)CCC[C@]2(C)[C@H]1C=O`, the 50% growth inhibitory concentration (GI50) turned out to be 26 µM in the assay on A549; 28 µM in assay [1]; 27 µM in the assay with MCF7; 37 µM in assay [5]; 37 µM in the assay with SK-MEL-28.

As for `COC(=O)/C=C/C1=CC[C@H]2C(C)(C)CCC[C@]2(C)[C@H]1C=O`, the “growth inhibition (GI)” value with SCC-25, in the assay on Glioma cell [15], in the assay on Glioma cell [16], in the assay on PC-3, in the assay on SCC-4 and with Glioma cell [19] was “Active” throughout. In addition, the GI50 with A549 turned out to be 21 µM; in assay [1] it was 24 µM; in [11] it was 45 µM; in the assay with MCF7, 7 µM; in assay [12] it was 40 µM; in [5], 22 µM. In addition, the 50% growth inhibitory concentration (GI50) with SK-MEL-28 came out at 27 µM. Also, the result (in [17]; with U-373MG ATCC [18]) was Active. For the same compound, in assay [7], the result was inactive.

`CC(C)(C)OC(=O)/C=C/C1=CC[C@H]2C(C)(C)CCC[C@]2(C)[C@H]1C=O`: the GI50 in the assay on A549 amounted to 29 µM; in assay [1], 29 µM; in the assay with MCF7 it was 32 µM; in assay [5], 40 µM; in the assay with SK-MEL-28, 41 µM.

Turning to `CC(=O)/C=C/C1=CC[C@H]2C(C)(C)CCC[C@]2(C)[C@H]1C=O`, the GI50 in the assay on A549 worked out at 24 µM; in assay [1], 22 µM; in the assay on MCF7 it was 20 µM; in assay [5], 25 µM; in the assay on SK-MEL-28, 28 µM.
